Experimental data reported in the EternaBench riboswitch data.

System: MS2 coat protein
Experiment: apparent Kd, MS2 coat protein; higher = weaker binding; RNA-MaP array; FMN 200 µM where present
Method in brief: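 Apparent Kd: the median of filtered binding-curve fits from single clusters. Designs were transcribed on Illumina sequencing-chip clusters by stalled E. coli RNA polymerase and titrated with SNAP-549-labelled MS2 coat protein from 0.7 or 1.5 nM, doubling to 3 µM, in 100 mM Tris-HCl pH 7.5, 80 mM KCl, 4 mM MgCl2, BSA, DTT, yeast tRNA and Tween-20. Each series ran without and then with constant ligand, and green signal was normalised to red-channel RNA signal and control-cluster median Fmax.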

[1] = designed as: OFF switch for flavin mononucleotide, no ligand
[2] = ligand present: flavin mononucleotide, designed as: OFF switch for flavin mononucleotide
[3] = designed as: ON switch for flavin mononucleotide, no ligand
[4] = ligand present: flavin mononucleotide, designed as: ON switch for flavin mononucleotide

Sequence	apparent Kd [1] [nM]	apparent Kd [2] [nM]	apparent Kd [3] [nM]	apparent Kd [4] [nM]
CAGUACUGAGGAUAUACAUGAGGAUCACCCAUGUGUUCCAGCUAGGAAACUAGCAAAAUUAGAAGGCAGUACUG	11.7	20.7	–	–
AAAAAAAAAGUGCAGGAUAUCCUCAUGGCUACAUGAGGAUCACCCAUGUGAAGAAAAGCACAUGAGGAGAAGGGCACAAAAAAAAA	–	–	23.4	12.3
UUACAUACAAAUGUACAUGAGGAUCACCCAUGUUUGUUGGGAAGAAGGGUAACAGUACUACACAUACAGGAUAUUUCACAAAUA	–	–	54	34
UAUAUAUAGUAAGGAUAUGUAUUAAUUAUAUAAACAGAAGGUACUGACAUGAGGAUCACCCAUGUUUUAGUGUGGGCAUGUAGA	81.5	122	–	–
GUUGUCUAUGUAGGAUAUGCGAGGCGAGGCCUCGCAGAAGGACAUGAGGAUCACCCAUGUAUUGCGGUCUGCGUUCAGAUCGCU	32.9	286	–	–
CGCUAUGACAUAGGAUAUUGGUACAUGAGGAUCACCCAUGUCAACCAUGAAGCUCGAUUUGUUGACAAGAAGGAUGUGGUAGCG	–	–	6.65	7.63
CAAUUCCGAGGAUAUACAUGAGGAUCACCCAUGUCGGGCCUCAGCGUUUAGCGCGUAAGUAGAAGGUGGGUUUC	30.4	41.1	–	–
GCUCUAUGCUAGAAGGCGUGAAACAUGAGGAUCACCCAUGUCAGAGAUAUGAGGAUAUGGCAUAGAGCAAAAGACGGAAACGUC	–	–	18.7	5.25
UAUACACAUGAGGAUCACCCAUGUGAGGAUAUGUUAAUUUUAAUGAAAAUUAAAAUUAACAGAAGGCACAUAUA	64.1	80.3	–	–
GGUGCAUAUGAGAAGGCGAUCAUGAAACAUGAUCGAGGAUAUCAUGUAAACAUGAGGAUCACCCAUGUAUGGGAAAAGUGCACC	–	–	64.8	8.54
CCAUGACCGGAGAAGGCAGUUUGUGGGCCUGUUCCUGUCGGAUACAUGAGGAUCACCCAUGUACCUGAGGAUAUCUGGUCGCAG	5.06	6.13	–	–
CCGACGCAAGCAGGAUAUCUACUGGCGAUGGUACAUGAGGAUCACCCAUGUAGAGAAGGGCUAAGUGGAAGGAUGAUUUAAAAG	113	97	–	–
UUAAUUAUACAAGGAUAUCUAUUGUAGUUUCGACAUACAUGAGGAUCACCCAUGUUAGUAUGUUUAGAGAAGGUGUAUUUUCAG	–	–	28.1	25.2
UGUAUGGACAGAGGAUAUACGGCUAGGAGAUACUAGCCACUAUUCCUCACAUGAGGAUCACCCAUGUAGAAGGCUGUCCAUACU	17.2	120	–	–
AACAUACUAUACAUGAGGAUCACCCAUGUUUGGGCACUGUACAGAAGGCACGGGCAAAUGCGAGGUGAGGAUAUGUAGUUAGUG	–	–	64.8	18.8
UGUGCGUCAGGAUAUUCUAUUUAUUACAUGAGGAUCACCCAUGUGAAUGUACAAGGGUGUGAAGAAGGGACUUGUC	686	526	–	–
UAACAGACGCCUUACAUGAGGAUCACCCAUGUGGCCUUAACCAGAAGGCCCGGAAGAUGACUCAGGGAGGAUAUGGUUUAACAG	–	–	349	57.3
GUUACAUGAGGAUCACCCAUGUAUGUGUGGGAGUAAGUGUCUUAGGAUAUCUAUUAUUGAAAUUAAGAGAAGGAAGAUUGUUGU	–	–	113	104

Sequence	apparent Kd [1] [nM]	apparent Kd [2] [nM]	apparent Kd [3] [nM]	apparent Kd [4] [nM]
CCGGUUUAUGGAGGAUAUGGAGCCUUAUUGGCUCCAGAAGGCUAAUAACAUGAGGAUCACCCAUGUCGGCGGUCUAAUGACCGA	–	–	33.1	20.6
CUUCCAGUUGCAGGAUAUCGAGAGGAGAGAUUACGAGAAGGGCAACAUGAGGAUCACCCAUGUAUGUGCUUGGGACAACCUAUC	16.8	107	–	–
GGGACUCUAAAUGGGCUGUCGACAUAGGAUAUGAUGUGCGACAUGAGGAUCACCCAUGUAACGAAUUAGAAGGGUGUAGGCAUG	–	–	574	173
CCACUGUCAGGAUAUCGUGCAUAAGCGAUUACAUUUAUGUGCGAGAAGGGACAUGAGGAUCACCCAUGUAAUCG	528	368	–	–
AUAUAUAUAUAAGGAUAUGUAUAUCCAACAUGAGGAUCACCCAUGUUGAGGAUCACCCAUGUAAAGCAGAAGGUAUAUAUAUAU	–	–	29.1	18
AGUCCAGAAGGAUAUACAUAGGUGAUAAAAAAAAAAAAACUACAUGAGGAUCACCCAUGUAGAAGGUCUGGACA	61.9	40	–	–
GAUCGCCAUGUCAGGAUAUCUUGUAUACCCACGUUAGAGAAGGGACAUGAGGAUCACCCAUGUACCCUGGUUUU	–	16.4	–	–
GCCAUCGCAUGAGGAUAUGCUCCGGUUUCCGGAGCAGAAGGCAUGUCGUAAGACAUGAGGAUCACCCAUGUAGUUAAGAUGGCA	–	–	1100	54.7
CAACUGCAUGUGAGGAUAUGCACCGGCCAAGCCGGGCAGAAGGCACAUGAGGAUCACCCAUGUCAUCCUAUUGC	12.6	27.8	–	–
CAGUACUGAGGAUAUACAUGAGGAUCACCCAUGUGUCCCGGCUAGGAAACUAGCAAAAGUAGAAGGCAGUACUG	24	516	–	–
CACCGUUACAGAGGAUAUCUUACAUGAGGAUCACCCAUGUAAUAAAUGAGAAUUUCGGAUGUAUGAGAGAAGGCUGGAAUCGGC	23.2	22	–	–
CUCUUGUAAGGAUAUCUGACAAGUGACGAAAGUCACAGUUCAGAGAAGGUACAUGAGGAUCACCCAUGUAGAAC	76.7	64.4	–	–
AUUUGACACGUAGGAUAUCGCUUAAAUUUAACACGAGAAGGACGAACAUGAGGAUCACCCAUGUAUCAUGGUGUAGAUAAUUUG	54.5	216	–	–
GCCAUCGCAUGAGGAUAUGGUCAGGUUUCCUGACCAGAAGGCAUGUCAUAAGACAUGAGGAUCACCCAUGUAGUUAAGAUGGCA	–	–	717	48.4
AAUUAUUUACAGAAGGAGUAAGAUUUUGUAUUACUAGGAUAUGUUAACAUGAGGAUCACCCAUGUGUUUGUAGGUUUUUUAUGU	12.2	8.54	–	–
CGUCGAUACCAGAAGGACAUGAGGAUCACCCAUGUAGGAUAUGGGUGACCGGGAUGGCGGACACGCUGCCCGGGCACAUGCGAC	–	–	10.6	7.79
GCUAGUAUUGCAGGAUAUUGAGAAUAAUUUUGGCAAGAAGGGCAUUACAUGAGGAUCACCCAUGUUUUCCUUAGUCAUACUAGC	6.39	5.85	–	–
UUGUUAUAUGUAGGAUAUGCGUGUUAUUAUUAUGCAGAAGGACAUGAGGAUCACCCAUGUGUAUUAUUAUUAUAUAUUAUAUAU	20.3	18.1	–	–
